Results pooled from the literature.
Target: 5-hydroxytryptamine receptor 2C (HTR2C, Homo sapiens, UniProt P28335)
Sequence (P28335 33-458, as in one of the studies): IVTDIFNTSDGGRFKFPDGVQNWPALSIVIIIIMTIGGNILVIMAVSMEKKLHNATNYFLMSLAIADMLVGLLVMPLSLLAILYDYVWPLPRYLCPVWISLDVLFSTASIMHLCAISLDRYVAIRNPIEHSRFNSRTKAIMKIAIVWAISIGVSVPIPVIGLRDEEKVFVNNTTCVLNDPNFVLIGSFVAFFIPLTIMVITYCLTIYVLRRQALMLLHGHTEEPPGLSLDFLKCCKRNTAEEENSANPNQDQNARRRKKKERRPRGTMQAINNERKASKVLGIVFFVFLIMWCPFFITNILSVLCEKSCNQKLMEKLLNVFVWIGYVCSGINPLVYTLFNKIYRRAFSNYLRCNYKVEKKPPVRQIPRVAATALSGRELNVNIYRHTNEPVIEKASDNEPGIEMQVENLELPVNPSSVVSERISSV

| Compound | read-out | mode | technique | measurement | result |
| --- | --- | --- | --- | --- | --- |
| CNc1nc2cc(OCCCCN3CCC(c4cccc(Cl)c4Cl)CC3)ccc2s1 | cell-free assay |  | radioligand | Ki | 73 nM |
| CN(CCCCNC(=O)c1cc2ccccc2[nH]1)[C@@H]1Cc2cccc3[nH]c(=O)n(c23)C1 | ligand displacement |  | radioligand | Ki | 2440 nM |
| C#CCOCCOc1ccc2c3c1C1CCCC1N3CCNC2 (racemic) | calcium signal | agonist | fluorescence | EC50 | 53.4 nM |
| Fc1ccc(CCCCN2CCN(c3ccccn3)CC2)cc1 | ligand displacement |  | radioligand | Ki | > 10000 nM |
| OC[C@@]12C[C@@H]1[C@@H](n1cnc3c(N[C@@H](C4CCC4)C4CC4)nc(I)nc31)[C@H](O)[C@@H]2O | calcium signal | antagonist |  | Kb | 148 nM |
| CC1Cc2ccccc2N1C(=O)NCCCCN(C)[C@@H]1Cc2cccc3[nH]c(=O)n(c23)C1 (mixture of isomers) | ligand displacement |  | radioligand | Ki | > 10000 nM |
| Cc1nc2cc(OCCCCN3CCN(c4cccc(Cl)c4Cl)CC3)ccc2s1 | cell-free assay |  | radioligand | Ki | 160 nM |
| CCCCN1CCC(COC(=O)c2ccc(N)c(OCF)c2)CC1 | cell-free assay |  | radioligand | Ki | > 10000 nM |
| C#CCOCCOCCOc1ccc2c3c1C1CCCC1N3CCNC2 (racemic) | calcium signal | agonist | fluorescence | EC50 | 237 nM |
| CC(C)(C)c1cc(C(C)(C)CO)c(O)cc1NC(=O)c1c[nH]c2ccccc2c1=O | ligand displacement |  | radioligand | Ki | 1550 nM |
| COc1cc(OC)c(C(=O)CCCCN2CCC3(CC2)NC(=O)NC3=O)cc1NS(=O)(=O)c1ccc(C(F)(F)F)cc1 | ligand displacement |  | radioligand | Ki | 0.99 nM |
| O=C1c2ccccc2CCN1CCCCN1CCN(c2cccc(Cl)c2Cl)CC1 | ligand displacement |  | radioligand | Ki | 354 nM |
| CN(Cc1ccc(NC(=O)C2=Cc3cc(-c4ccc(OCCCF)cc4)ccc3CCC2)cc1)C1CCOCC1 | ligand displacement |  | radioligand | Ki | 1020 nM |
